From the M2OR odorant receptor database
Substitutions are numbered along the chain they refer to.

System: T1, OR1N2 W37R
T1 sequence (whole entry): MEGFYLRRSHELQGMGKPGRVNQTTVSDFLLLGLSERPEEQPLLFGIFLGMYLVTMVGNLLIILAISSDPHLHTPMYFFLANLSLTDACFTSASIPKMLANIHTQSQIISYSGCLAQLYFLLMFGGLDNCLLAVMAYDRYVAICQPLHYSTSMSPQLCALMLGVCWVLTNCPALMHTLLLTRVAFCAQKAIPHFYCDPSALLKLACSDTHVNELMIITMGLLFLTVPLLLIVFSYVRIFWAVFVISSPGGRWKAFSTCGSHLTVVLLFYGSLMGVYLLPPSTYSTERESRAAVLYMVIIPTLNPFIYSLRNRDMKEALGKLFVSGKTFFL
Settings: stereoisomer not certain
How it was run: (§1)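 Assay methods differ from source to source, frequently being transient luciferase assays in mammalian cell lines. For each receptor–molecule pair, the label responsive (active) applies when the original authors judged the measured signal statistically different from baseline, and non-responsive (inactive) applies otherwise.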

Odorant receptor agonist call, inactive:
CCCC(S)CCOC(C)=O (stereo unspecified), CC1=C(O)C(=O)OC1C (stereo unspecified), CCC1OC(=O)C(O)=C1C (stereo unspecified), Cc1cnc(C)c(C)n1, CCC1OC(C)=C(O)C1=O (stereo unspecified), CC1=NC(C)C(C)S1 (stereo unspecified), CC1=C(O)C(=O)C(C)O1 (stereo unspecified)

System: T2, OR1N2
T2 sequence (whole entry): T1 sequence (whole entry) with R37W
Settings: stereoisomer not certain
How it was run: as §1

Odorant receptor agonist call, inactive:
CCCC(S)CCOC(C)=O (stereo unspecified), CCCCCC(=O)C(C)C(C)=O (stereo unspecified), CCCCCC(S)C(C)CO (stereo unspecified), CC(CO)CS (stereo unspecified), CCC(S)C(C)CO (stereo unspecified), CC1=C(O)C(=O)OC1C (stereo unspecified), CCC1OC(=O)C(O)=C1C (stereo unspecified), Cc1cnc(C)c(C)n1, CCC1OC(C)=C(O)C1=O (stereo unspecified), CC1CCCCCCCCCCCCC(=O)C1 (stereo unspecified), CC1=NC(C)C(C)S1 (stereo unspecified), CC(=O)c1c(C)c([N+](=O)[O-])c(C(C)(C)C)c([N+](=O)[O-])c1C, CCCCC(S)C(C)CO (stereo unspecified), CC1=C(O)C(=O)C(C)O1 (stereo unspecified)

Target: T3, OR1Q1 (Homo sapiens) (UniProt Q15612)
T3 sequence (whole entry): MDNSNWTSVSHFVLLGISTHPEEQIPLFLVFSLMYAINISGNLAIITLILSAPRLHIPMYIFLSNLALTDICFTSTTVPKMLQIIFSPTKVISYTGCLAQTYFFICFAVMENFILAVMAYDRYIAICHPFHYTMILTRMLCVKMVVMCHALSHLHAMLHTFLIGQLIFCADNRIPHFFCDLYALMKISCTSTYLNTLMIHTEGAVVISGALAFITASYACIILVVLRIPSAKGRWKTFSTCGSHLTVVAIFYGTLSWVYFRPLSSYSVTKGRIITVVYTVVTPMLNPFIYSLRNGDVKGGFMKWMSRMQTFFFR
Settings: stereoisomer not certain
How it was run: as §1

Odorant receptor agonist call, inactive:
CCCC(S)CCOC(C)=O (stereo unspecified), CCCCCC(=O)C(C)C(C)=O (stereo unspecified), CCCCCC(S)C(C)CO (stereo unspecified), CC(CO)CS (stereo unspecified), CCC(S)C(C)CO (stereo unspecified), CC1=C(O)C(=O)OC1C (stereo unspecified), CCC1OC(=O)C(O)=C1C (stereo unspecified), Cc1cnc(C)c(C)n1, CCC1OC(C)=C(O)C1=O (stereo unspecified), CC1CCCCCCCCCCCCC(=O)C1 (stereo unspecified), CC1=NC(C)C(C)S1 (stereo unspecified), CC(=O)c1c(C)c([N+](=O)[O-])c(C(C)(C)C)c([N+](=O)[O-])c1C, CCCCC(S)C(C)CO (stereo unspecified), CC1=C(O)C(=O)C(C)O1 (stereo unspecified)

System: T4, OR1Q1
T4 sequence (whole entry): T3 sequence (whole entry) with Q24R, I163M
Settings: stereoisomer not certain
How it was run: as §1

Odorant receptor agonist call, inactive:
CCCC(S)CCOC(C)=O (stereo unspecified), CC1=C(O)C(=O)OC1C (stereo unspecified), CCC1OC(=O)C(O)=C1C (stereo unspecified), Cc1cnc(C)c(C)n1, CCC1OC(C)=C(O)C1=O (stereo unspecified), CC1=NC(C)C(C)S1 (stereo unspecified), CC1=C(O)C(=O)C(C)O1 (stereo unspecified)

Target: T5, OR1S1 (Homo sapiens) (UniProt Q8NH92)
T5 sequence (whole entry): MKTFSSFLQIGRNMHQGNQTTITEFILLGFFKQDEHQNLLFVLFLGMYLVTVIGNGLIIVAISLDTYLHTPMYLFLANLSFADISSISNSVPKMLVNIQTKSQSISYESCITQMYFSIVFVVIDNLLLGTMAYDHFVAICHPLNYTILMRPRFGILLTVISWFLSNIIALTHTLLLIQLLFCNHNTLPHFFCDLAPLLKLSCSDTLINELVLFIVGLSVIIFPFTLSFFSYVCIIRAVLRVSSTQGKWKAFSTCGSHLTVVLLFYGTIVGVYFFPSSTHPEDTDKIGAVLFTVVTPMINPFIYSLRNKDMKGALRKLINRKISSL
Settings: stereoisomer not certain
How it was run: as §1

Odorant receptor agonist call, inactive:
CCCC(S)CCOC(C)=O (stereo unspecified), CCCCCC(=O)C(C)C(C)=O (stereo unspecified), CCCCCC(S)C(C)CO (stereo unspecified), CC(CO)CS (stereo unspecified), CCC(S)C(C)CO (stereo unspecified), CC1=C(O)C(=O)OC1C (stereo unspecified), CCC1OC(=O)C(O)=C1C (stereo unspecified), Cc1cnc(C)c(C)n1, CCC1OC(C)=C(O)C1=O (stereo unspecified), CC1CCCCCCCCCCCCC(=O)C1 (stereo unspecified), CC1=NC(C)C(C)S1 (stereo unspecified), CC(=O)c1c(C)c([N+](=O)[O-])c(C(C)(C)C)c([N+](=O)[O-])c1C, CCCCC(S)C(C)CO (stereo unspecified), CC1=C(O)C(=O)C(C)O1 (stereo unspecified)
